Measured values from ChEMBL document CHEMBL1155603, “Stilbene glycoside sulfates from Polygonum cuspidatum” (J Nat Prod, 2000).
Activity calls are given as the source filed them. The rule behind the calls is not given here.

Tests used:
Candida albicans = assay: Antifungal activity against Candida albicans; type: functional, organism-based
Procedure, shortened: (§1)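 In vitro susceptibility test on yeasts, run by the National Committee for Clinical and Laboratory Standards procedure.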

Cryptococcus neoformans = assay: Antifungal activity against Cryptococcus neoformans; type: functional, organism-based; procedure, shortened: as §1
Candida parapsilosis = assay: Antifungal activity against Candida parapsilosis; type: functional, organism-based; procedure, shortened: as §1
Candida tropicalis = assay: Antifungal activity against Candida tropicalis; type: functional, organism-based; procedure, shortened: as §1
Sporothrix schenckii = assay: Antifungal activity against Sporothrix schenckii; type: functional, organism-based
Aspergillus fumigatus = assay: Antifungal activity against Aspergillus fumigatus; type: functional, organism-based
Trichophyton rubrum = assay: Antifungal activity against Trichophyton rubrum; type: functional, organism-based
Fonsecaea pedrosoi = assay: Antifungal activity against Fonsecaea pedrosoi; type: functional, organism-based
A549 = assay: Cytotoxicity against human A549 cells after 96 hrs by MTT assay; type: functional, cell-based; settings: A549, 96 h

O=S(=O)(O)OC[C@H]1O[C@@H](Oc2cc(O)cc(/C=C/c3ccc(O)cc3)c2)[C@H](O)[C@@H](O)[C@@H]1O
Activity (Candida albicans): inactive
Activity (Cryptococcus neoformans): inactive
Activity (Candida parapsilosis): inactive
Activity (Candida tropicalis): inactive
Activity (Sporothrix schenckii): inactive
Activity (Aspergillus fumigatus): inactive
Activity (Trichophyton rubrum): inactive
Activity (Fonsecaea pedrosoi): inactive

O=S(=O)(O)OC[C@H]1O[C@@H](Oc2cc(O)cc(/C=C\c3ccc(O)cc3)c2)[C@H](O)[C@@H](O)[C@@H]1O
Activity (Candida albicans): inactive
Activity (Cryptococcus neoformans): inactive
Activity (Candida parapsilosis): inactive
Activity (Candida tropicalis): inactive
Activity (Sporothrix schenckii): inactive
Activity (Aspergillus fumigatus): inactive
Activity (Trichophyton rubrum): inactive
Activity (Fonsecaea pedrosoi): inactive

O=S(=O)(O)Oc1ccc(/C=C/c2cc(O)cc(O[C@@H]3O[C@H](CO)[C@@H](O)[C@H](O)[C@H]3O)c2)cc1
Activity (Candida albicans): inactive
Activity (Cryptococcus neoformans): inactive
Activity (Candida parapsilosis): inactive
Activity (Candida tropicalis): inactive
Activity (Sporothrix schenckii): inactive
Activity (Aspergillus fumigatus): inactive
Activity (Trichophyton rubrum): inactive
Activity (Fonsecaea pedrosoi): inactive

O=S(=O)(O)O[C@H]1[C@H](Oc2cc(O)cc(/C=C\c3ccc(O)cc3)c2)O[C@H](CO)[C@@H](O)[C@@H]1O
Activity (Candida albicans): inactive
Activity (Cryptococcus neoformans): inactive
Activity (Candida parapsilosis): inactive
Activity (Candida tropicalis): inactive
Activity (Sporothrix schenckii): inactive
Activity (Aspergillus fumigatus): inactive
Activity (Trichophyton rubrum): inactive
Activity (Fonsecaea pedrosoi): inactive

O=S(=O)(O)Oc1cc(/C=C/c2ccc(O)cc2)cc(O[C@@H]2O[C@H](CO)[C@@H](O)[C@H](O)[C@H]2O)c1
Activity (Candida albicans): inactive
Activity (Cryptococcus neoformans): inactive
Activity (Candida parapsilosis): inactive
Activity (Candida tropicalis): inactive
Activity (Sporothrix schenckii): inactive
Activity (Aspergillus fumigatus): inactive
Activity (Trichophyton rubrum): inactive
Activity (Fonsecaea pedrosoi): inactive

O=S(=O)(O)Oc1cc(/C=C\c2ccc(O)cc2)cc(O[C@@H]2O[C@H](CO)[C@@H](O)[C@H](O)[C@H]2O)c1
Activity (Candida albicans): inactive
Activity (Cryptococcus neoformans): inactive
Activity (Candida parapsilosis): inactive
Activity (Candida tropicalis): inactive
Activity (Sporothrix schenckii): inactive
Activity (Aspergillus fumigatus): inactive
Activity (Trichophyton rubrum): inactive
Activity (Fonsecaea pedrosoi): inactive

O=S(=O)(O)O[C@H]1[C@H](Oc2cc(O)cc(/C=C/c3ccc(O)cc3)c2)O[C@H](CO)[C@@H](O)[C@@H]1O
Activity (Candida albicans): inactive
Activity (Cryptococcus neoformans): inactive
Activity (Candida parapsilosis): inactive
Activity (Candida tropicalis): inactive
Activity (Sporothrix schenckii): inactive
Activity (Aspergillus fumigatus): inactive
Activity (Trichophyton rubrum): inactive
Activity (Fonsecaea pedrosoi): inactive

O=S(=O)([O-])O[C@H]1[C@H](O)[C@@H](O)[C@H](Oc2cc(O)cc(/C=C/c3ccc(O)cc3)c2)O[C@@H]1CO.[K+]
IC50 (A549): 80 µg/mL
Activity (Candida albicans): inactive
Activity (Cryptococcus neoformans): inactive
Activity (Candida parapsilosis): inactive
Activity (Candida tropicalis): inactive
Activity (Sporothrix schenckii): inactive
Activity (Aspergillus fumigatus): inactive
Activity (Trichophyton rubrum): inactive
Activity (Fonsecaea pedrosoi): inactive

O=S(=O)(O)O[C@H]1[C@H](O)[C@@H](O)[C@H](Oc2cc(O)cc(/C=C\c3ccc(O)cc3)c2)O[C@@H]1CO
Activity (Candida albicans): inactive
Activity (Cryptococcus neoformans): inactive
Activity (Candida parapsilosis): inactive
Activity (Candida tropicalis): inactive
Activity (Sporothrix schenckii): inactive
Activity (Aspergillus fumigatus): inactive
Activity (Trichophyton rubrum): inactive
Activity (Fonsecaea pedrosoi): inactive
